Data published in ChEMBL document CHEMBL3616473, “Identification and in silico prediction of metabolites of the model compound, tebufenozide by human CYP3A4 and CYP2C19” (Bioorg Med Chem, 2015).

Key:
[1] = Retention time of the compound by HPLC method; type: physicochemical
Cytochrome P450 2C19 = Cytochrome P450 2C19 (Homo sapiens, UniProt P33261); experiment: Drug level in yeast cells expressing human CYP2C19 assessed as human CYP2C19-mediated compound formation by pre-incubated with 200 uM tebufenozide for 2 mins at 37 degC before NADPH addition by LC/MS method; type: ADME, cell-based; details: recombinant enzyme
Cytochrome P450 2C19, sequence (P33261 whole entry): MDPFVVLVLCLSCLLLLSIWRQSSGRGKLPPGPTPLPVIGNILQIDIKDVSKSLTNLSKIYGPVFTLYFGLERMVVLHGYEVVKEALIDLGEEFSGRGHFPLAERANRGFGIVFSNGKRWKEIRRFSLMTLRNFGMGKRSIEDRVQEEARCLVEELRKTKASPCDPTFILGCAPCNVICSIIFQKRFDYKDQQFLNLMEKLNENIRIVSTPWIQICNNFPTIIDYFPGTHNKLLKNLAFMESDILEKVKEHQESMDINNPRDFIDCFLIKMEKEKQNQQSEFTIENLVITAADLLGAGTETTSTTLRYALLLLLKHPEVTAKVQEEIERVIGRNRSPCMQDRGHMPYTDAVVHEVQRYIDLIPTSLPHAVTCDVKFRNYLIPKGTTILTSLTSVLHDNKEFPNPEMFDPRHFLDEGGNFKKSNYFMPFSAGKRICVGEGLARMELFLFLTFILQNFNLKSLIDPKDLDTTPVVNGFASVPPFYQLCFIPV
Method in brief: (§1)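 Microsomes with 67 nM human P450 in 100 mM phosphate buffer, pH 7.4, preincubated 2 min at 37 °C. Reaction started with NADPH (1 mM final) at 37 °C and stopped at various times with two volumes of acetonitrile and shaking. After centrifugation (7,000 G, 10 min), the acetonitrile phase was analysed by HPLC and by LC/MS (ESI positive mode, m/z 100-500).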

Cytochrome P450 3A4 = Cytochrome P450 3A4 (Homo sapiens, UniProt P08684); experiment: Drug level in yeast cells expressing human CYP3A4 assessed as human CYP3A4-mediated compound formation by pre-incubated with 200 uM tebufenozide for 2 mins at 37 degC before NADPH addition by LC/MS method; type: ADME, cell-based; details: recombinant enzyme; method in brief: as §1
Cytochrome P450 3A4, sequence (P08684 whole entry): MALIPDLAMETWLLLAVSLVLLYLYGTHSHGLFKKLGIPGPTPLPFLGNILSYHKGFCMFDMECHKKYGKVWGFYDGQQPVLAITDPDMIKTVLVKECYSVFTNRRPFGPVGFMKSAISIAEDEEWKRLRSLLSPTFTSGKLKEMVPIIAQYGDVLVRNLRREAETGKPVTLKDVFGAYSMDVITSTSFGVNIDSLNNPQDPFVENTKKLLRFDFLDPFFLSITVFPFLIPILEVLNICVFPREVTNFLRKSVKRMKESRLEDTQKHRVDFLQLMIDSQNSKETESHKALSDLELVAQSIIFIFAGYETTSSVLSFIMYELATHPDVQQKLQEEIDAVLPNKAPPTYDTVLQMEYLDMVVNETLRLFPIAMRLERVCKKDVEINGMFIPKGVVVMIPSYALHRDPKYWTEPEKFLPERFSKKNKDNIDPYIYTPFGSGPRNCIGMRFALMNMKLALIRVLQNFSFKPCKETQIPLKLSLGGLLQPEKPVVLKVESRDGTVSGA

[2] = Selectivity index, ratio of Vmax for human CYP3A4-mediated metabolite-M1 formation to Vmax for human CYP2C19-mediated metabolite-M1 formation; details: recombinant enzyme
Method in brief: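 Microsomes with 67 nM human CYP3A4 or CYP2C19 in 100 mM phosphate buffer, pH 7.4, with tebufenozide (1–50, 2% acetonitrile), preincubated 2 min at 37 °C. NADPH (1 mM final) was added, and reactions were stopped with acetonitrile after 5 min (CYP3A4) or 10 min (CYP2C19). M1 was quantified by HPLC, and Km and Vmax were fitted from rate (mol/min/mol P450) against substrate concentration.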

[3] = Selectivity index, ratio of Km for human CYP3A4-mediated metabolite-M1 formation to Km for human CYP2C19-mediated metabolite-M1 formation; details: recombinant enzyme

| Structure (SMILES) | Retention_time [1] | Drug metabolism (Cytochrome P450 2C19) | Drug metabolism (Cytochrome P450 3A4) | Ratio [2] | Ratio [3] |
| --- | --- | --- | --- | --- | --- |
| CCc1ccc(C(=O)NN(C(=O)c2cc(C)cc(CO)c2)C(C)(C)C)cc1 | 10.5 min |  | metabolite_detected |  |  |
| CCc1ccc(C(=O)NN(C(=O)c2cc(C)cc(C)c2)C(C)(C)C)cc1 [TEBUFENOZIDE] |  |  |  | 6 | 4 |

Further lines, with some results ahead:

| Retention_time [1] | Drug metabolism (Cytochrome P450 2C19) | Drug metabolism (Cytochrome P450 3A4) | Structure (SMILES) | Ratio [2] | Ratio [3] |
| --- | --- | --- | --- | --- | --- |
| 9.5 min | metabolite_detected | metabolite_detected | Cc1cc(C)cc(C(=O)N(NC(=O)c2ccc(C(C)O)cc2)C(C)(C)C)c1 (racemic) |  |  |
| 14.5 min |  | metabolite_detected | CCc1ccc(C(=O)NN(C(=O)c2cc(C)cc(C)c2)C(C)(C)CO)cc1 |  |  |
| 15 min | metabolite_detected |  | C=Cc1ccc(C(=O)NN(C(=O)c2cc(C)cc(C)c2)C(C)(C)C)cc1 |  |  |
| 12 min | metabolite_detected |  | CC(=O)c1ccc(C(=O)NN(C(=O)c2cc(C)cc(C)c2)C(C)(C)C)cc1 |  |  |
